{"source": "ChEMBL document CHEMBL1821706", "about": "“Unprecedented citrinin trimer tricitinol B functions as a novel topoisomerase IIα inhibitor” (J Med Chem, 2011)", "key": {"[1]": {"tested_on": "HL-60", "assay": "Induction of apoptosis in human HL60 cells assessed as Bid cleavage at 2.5 to 10 uM after 24 hrs by Western blotting", "assay_type": "functional, cell-based", "in_short": "(§1)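 Cells (2×10^5/mL) were exposed to 2.5–10 μM for 24 h, then whole-cell lysates were made. Pro-/cleaved caspase-3, caspase-8, pro-/cleaved caspase-9, PARP (116 kDa full length, 85 kDa fragment) and Bid were probed by Western blot with ECL detection.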"}, "[2]": {"tested_on": "HCT-116", "assay": "Induction of apoptosis in human HCT116 cells assessed as activation of caspase 9 at 2.5 to 10 uM after 24 hrs by Western blotting", "assay_type": "functional, cell-based", "in_short": "as §1"}, "[3]": {"tested_on": "HL-60", "assay": "Induction of apoptosis in human HL60 cells assessed as activation of caspase 9 at 2.5 to 10 uM after 24 hrs by Western blotting", "assay_type": "functional, cell-based", "in_short": "as §1"}, "[4]": {"tested_on": "HCT-116", "assay": "Induction of apoptosis in human HCT116 cells assessed as increase in cleaved PARP levels after 24 hrs by Western blotting", "assay_type": "functional, cell-based", "in_short": "as §1"}, "[5]": {"tested_on": "HL-60", "assay": "Induction of apoptosis in human HL60 cells assessed as increase in cleaved PARP levels after 24 hrs by Western blotting", "assay_type": "functional, cell-based", "in_short": "as §1"}, "[6]": {"tested_on": "HCT-116", "assay": "Induction of apoptosis in human HCT116 cells assessed as decrease in procaspase 3 expression after 24 hrs by Western blotting", "assay_type": "functional, cell-based", "in_short": "as §1"}, "[7]": {"tested_on": "HL-60", "assay": "Induction of apoptosis in human HL60 cells assessed as DNA ladder formation after 24 hrs using Annexin-V/PI double-staining by flow cytometric analysis", "assay_type": "functional, cell-based", "in_short": "(§2)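 HL60 cells were treated with 2.5, 5.0, 7.5 or 10.0 μM for 24 h for DNA ladder analysis, representative of three experiments. Apoptotic fractions were measured after 2.5–10 μM for 24 h, or 10 μM over a time course, by Annexin/PI staining and flow cytometry (early plus late apoptotic cells), as mean ± SD of three experiments.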"}, "[8]": {"tested_on": "HL-60", "assay": "Induction of apoptosis in human HL60 cells assessed as DNA ladder formation at 10 uM after 1.5 to 24 hrs using Annexin-V/PI double-staining by flow cytometric analysis", "assay_type": "functional, cell-based", "in_short": "as §2"}, "[9]": {"tested_on": "HL-60", "assay": "Induction of apoptosis in human HL60 cells assessed as DNA ladder formation at 2.5 to 10 uM after 24 hrs using Annexin-V/PI double-staining by flow cytometric analysis", "assay_type": "functional", "in_short": "as §2"}, "[10]": {"tested_on": "MCF7", "assay": "Drug resistance index, ratio of IC50 for adriyamycin-resistant human MCF7 cells to IC50 for human MCF7 cells", "assay_type": "functional"}, "[11]": {"tested_on": "KB", "assay": "Cytotoxicity against vincristine-resistant human KB cells over expressing P-glycoprotein after 72 hrs by SRB assay", "assay_type": "functional, cell-based", "in_short": "(§3)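 Adherent human tumour lines were seeded and exposed in triplicate to graded compound concentrations at 37 °C for 72 h. Growth was read by sulforhodamine B staining. IC50 (50% growth inhibition) was obtained by the Logit method from at least three independent experiments and reported as mean ± SD.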"}, "[12]": {"tested_on": "MCF7", "assay": "Cytotoxicity against adriyamycin-resistant human MCF7 cells over expressing P-glycoprotein after 72 hrs by SRB assay", "assay_type": "functional, cell-based", "details": "MCF7, 72 h", "in_short": "as §3"}, "[13]": {"tested_on": "A-431", "assay": "Cytotoxicity against human A431 cells after 72 hrs by SRB assay", "assay_type": "functional, cell-based", "details": "A-431, 72 h, pooled result: one value given for 15 cell lines, strains, targets or settings", "in_short": "as §3"}, "[14]": {"tested_on": "KB", "assay": "Cytotoxicity against human KB cells after 72 hrs by SRB assay", "assay_type": "functional, cell-based", "in_short": "as §3"}, "[15]": {"tested_on": "HCT-116", "assay": "Cytotoxicity against human HCT116 cells after 72 hrs by SRB assay", "assay_type": "functional, cell-based", "details": "HCT-116, 72 h", "in_short": "as §3"}, "[16]": {"biological_target": "DNA topoisomerase 2-alpha (Homo sapiens) (UniProt P11388)", "sequence (P11388 whole entry)": "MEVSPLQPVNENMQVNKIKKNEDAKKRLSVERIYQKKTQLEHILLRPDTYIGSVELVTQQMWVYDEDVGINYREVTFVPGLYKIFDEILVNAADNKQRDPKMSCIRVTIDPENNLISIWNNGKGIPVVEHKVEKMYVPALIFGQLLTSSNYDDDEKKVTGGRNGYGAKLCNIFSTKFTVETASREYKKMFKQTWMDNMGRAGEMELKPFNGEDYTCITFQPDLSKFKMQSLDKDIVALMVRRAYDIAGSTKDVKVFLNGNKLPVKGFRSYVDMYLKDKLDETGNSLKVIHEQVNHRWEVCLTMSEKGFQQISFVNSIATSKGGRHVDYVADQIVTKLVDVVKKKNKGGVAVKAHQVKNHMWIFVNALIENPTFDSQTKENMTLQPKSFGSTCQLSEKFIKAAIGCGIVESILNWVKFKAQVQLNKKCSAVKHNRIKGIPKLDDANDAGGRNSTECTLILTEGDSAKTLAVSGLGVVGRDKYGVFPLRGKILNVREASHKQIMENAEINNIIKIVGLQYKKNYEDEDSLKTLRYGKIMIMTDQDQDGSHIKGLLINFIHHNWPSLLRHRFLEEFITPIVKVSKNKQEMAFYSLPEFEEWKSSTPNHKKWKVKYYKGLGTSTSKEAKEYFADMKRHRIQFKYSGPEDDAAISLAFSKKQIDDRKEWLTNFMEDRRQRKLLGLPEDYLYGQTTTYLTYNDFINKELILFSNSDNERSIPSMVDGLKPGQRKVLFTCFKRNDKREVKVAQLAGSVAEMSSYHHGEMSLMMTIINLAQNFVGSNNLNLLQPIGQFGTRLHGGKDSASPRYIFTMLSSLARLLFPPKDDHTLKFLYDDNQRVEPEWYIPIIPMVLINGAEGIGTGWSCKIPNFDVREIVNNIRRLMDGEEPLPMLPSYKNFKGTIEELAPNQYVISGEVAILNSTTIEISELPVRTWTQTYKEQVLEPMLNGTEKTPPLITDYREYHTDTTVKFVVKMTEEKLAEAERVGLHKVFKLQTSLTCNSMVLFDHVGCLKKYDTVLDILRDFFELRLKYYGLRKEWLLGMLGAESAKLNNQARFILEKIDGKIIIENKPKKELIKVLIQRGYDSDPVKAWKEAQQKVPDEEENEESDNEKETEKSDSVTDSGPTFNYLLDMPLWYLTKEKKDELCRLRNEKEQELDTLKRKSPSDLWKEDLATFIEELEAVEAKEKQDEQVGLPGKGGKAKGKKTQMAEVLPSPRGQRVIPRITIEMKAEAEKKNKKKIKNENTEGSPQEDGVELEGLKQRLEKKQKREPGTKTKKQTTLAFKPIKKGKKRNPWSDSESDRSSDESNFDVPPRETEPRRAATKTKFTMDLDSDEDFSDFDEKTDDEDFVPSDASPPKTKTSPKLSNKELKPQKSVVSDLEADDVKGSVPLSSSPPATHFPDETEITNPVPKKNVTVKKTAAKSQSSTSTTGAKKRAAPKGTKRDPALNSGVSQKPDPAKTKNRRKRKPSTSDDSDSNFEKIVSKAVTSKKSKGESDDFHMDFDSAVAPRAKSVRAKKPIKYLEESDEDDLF", "assay": "Inhibition of human topoisomerase 2alpha-mediated prestrand-passage DNA religation after 6 mins by agarose gel electrophoresis", "in_short": "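Topo II (6 units) with 0.25 μg supercoiled pBR322 in cleavage buffer with 5 mM CaCl2; equilibrium at 37 °C for 6 min. Compound added just before religation. Cleavage complex trapped with EDTA, NaCl added to block recleavage, samples put on ice. Religation started with cold MgCl2 (8.5 mM final), stopped with SDS, then 1% agarose electrophoresis.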"}, "[17]": {"biological_target": "DNA topoisomerase 2-alpha (Homo sapiens) (UniProt P11388)", "assay": "Induction of human topoisomerase 2alpha-mediated prestrand-passage DNA cleavage after 6 mins by agarose gel electrophoresis", "in_short": "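Supercoiled pBR322 (0.25 μg) was incubated with 6 units of topo II in cleavage buffer containing 5 mM MgCl2 at 37 °C for 6 min; the post-strand-passage reactions also received 1 mM APPNHP. Reactions were stopped with SDS and proteinase K, digested at 50 °C for 30 min, heated to 70 °C, and run on 1% agarose gels.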"}, "[18]": {"tested_on": "HL-60", "assay": "Induction of DNA damage in human HL60 cells assessed as increased histone H2AX expression at 20 uM agarose gel electrophoresis", "assay_type": "functional, cell-based", "details": "TDE = time-dependent effect"}, "[19]": {"tested_on": "HMEC", "assay": "Selectivity ratio of IC50 for human HMEC cells to IC50 for BxPC3 cells"}, "[20]": {"tested_on": "HMEC", "assay": "Selectivity ratio of IC50 for human HMEC cells to IC50 for Rh30 cells"}, "[21]": {"tested_on": "HMEC", "assay": "Selectivity ratio of IC50 for human HMEC cells to IC50 for HCT116 cells"}, "[22]": {"tested_on": "HMEC", "assay": "Selectivity ratio of IC50 for human HMEC cells to IC50 for Bel7402 cells"}, "[23]": {"tested_on": "HMEC", "assay": "Selectivity ratio of IC50 for human HMEC cells to IC50 for MKN45 cells"}, "[24]": {"tested_on": "HMEC", "assay": "Selectivity ratio of IC50 for human HMEC cells to IC50 for KB cells"}, "[25]": {"tested_on": "MCF7", "assay": "Selectivity ratio of IC50 for human HMEC cells to IC50 for MCF7 cells"}, "[26]": {"tested_on": "MDA-MB-468", "assay": "Selectivity ratio of IC50 for human HMEC cells to IC50 for MDA-MB-468 cells"}, "[27]": {"tested_on": "HMEC", "assay": "Selectivity ratio of IC50 for human HMEC cells to IC50 for A549 cells"}, "[28]": {"tested_on": "HMEC", "assay": "Selectivity ratio of IC50 for human HMEC cells to IC50 for A431 cells"}, "[29]": {"tested_on": "HCT-116", "assay": "Induction of apoptosis in human HCT116 cells assessed as accumulation at S phase at 5 uM after 24 hrs using PI staining based flow cytometric analysis (reference value: 27%)"}, "[30]": {"tested_on": "HCT-116", "assay": "Induction of apoptosis in human HCT116 cells assessed as accumulation at G2/M phase at 5 uM after 24 hrs using PI staining based flow cytometric analysis (reference value: 24.23%)"}}, "note": "The source made the active and inactive calls. The calls are words filed in the database; no cut-off is given here."}
{"compound": "COC1O[C@H](C)[C@@H](C)c2c(C)c3c(c(O)c21)[C@@H]1O[C@H](C)[C@@H](C)c2c(C)c(O)c([C@H]4O[C@H](C)[C@@H](C)c5c(C)c(O)cc(O)c54)c(c21)O3", "note": "(stereo not given in full) [TRICITRINOL B]", "values": [{"measurement": "Activity", "setting": "[1]", "result": "Active"}, {"measurement": "Activity", "setting": "[2]", "result": "Active"}, {"measurement": "Activity", "setting": "[3]", "result": "Active"}, {"measurement": "Activity", "setting": "[4]", "result": "Dose-dependent effect"}, {"measurement": "Activity", "setting": "[5]", "result": "Dose-dependent effect"}, {"measurement": "Activity", "setting": "[6]", "result": "Dose-dependent effect"}, {"measurement": "Activity", "setting": "[7]", "result": "Dose-dependent effect"}, {"measurement": "Activity", "setting": "[8]", "result": "Active"}, {"measurement": "Activity", "setting": "[9]", "result": 10, "unit": "%"}, {"measurement": "Ratio IC50", "setting": "[10]", "result": 1.28}, {"measurement": "IC50", "setting": "[11]", "result": 4.6, "unit": "µM"}, {"measurement": "IC50", "setting": "[12]", "result": 7.41, "unit": "µM"}, {"measurement": "IC50", "setting": "[13]", "result": 4.83, "unit": "µM"}, {"measurement": "IC50", "setting": "[14]", "result": 3.87, "unit": "µM"}, {"measurement": "IC50", "setting": "[15]", "result": 4.82, "unit": "µM"}, {"measurement": "inhibition", "setting": "[16]", "result": "Dose-dependent effect"}, {"measurement": "Activity", "setting": "[17]", "result": "Dose-dependent effect"}, {"measurement": "Activity", "setting": "[18]", "result": "tde"}, {"measurement": "Ratio IC50", "setting": "[19]", "result": 2}, {"measurement": "Ratio IC50", "setting": "[20]", "result": 2}, {"measurement": "Ratio IC50", "setting": "[21]", "result": 2}, {"measurement": "Ratio IC50", "setting": "[22]", "result": 2}, {"measurement": "Ratio IC50", "setting": "[23]", "result": 2}, {"measurement": "Ratio IC50", "setting": "[24]", "result": 2}, {"measurement": "Ratio IC50", "setting": "[25]", "result": 2}, {"measurement": "Ratio IC50", "setting": "[26]", "result": 2}, {"measurement": "Ratio IC50", "setting": "[27]", "result": 2}, {"measurement": "Ratio IC50", "setting": "[28]", "result": 2}, {"measurement": "Activity", "setting": "[29]", "result": 20.42, "unit": "%"}, {"measurement": "Activity", "setting": "[30]", "result": 42.06, "unit": "%"}]}
